Results filed as inconclusive are left out.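 How the source made its calls, unless noted: active means growth inhibition above 25% in both replicates, a cutoff set 3 SD above the mean; inconclusive means above 25% in only one replicate; inactive means the rest.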
Experiments:
[1] = OD615 S. cerevisiae growth inhibition, permissive medium, pilot counter-assay, permissive growth control for S. cerevisiae lifespan shortening project (AID 705); conditions: OD615, 24 h, at 10 µM, active compounds read high
Outline: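 System – S. cerevisiae with engineered DeaD lifespan system · Buffer or medium – SC raffinose/galactose permissive medium · Schedule – cells pre-grown 4 h, then 24 h compound exposure, 30 °C humidified · Technique – culture turbidity as optical density at 615 nm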

[2] = Restrictive medium S. cerevisiae growth inhibition, OD615, pilot screen of yeast lifespan reduction project, restrictive growth control (AID 706;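 active means growth inhibition above a set limit, 3 SD over mean compound inhibition, in both replicates, cut at about 43% in these data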;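 further: modified DeaD lifespan yeast strain shifted to restrictive glucose medium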); conditions: OD615, 48 h, at 10 µM, active compounds read high
Outline: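 Material: engineered S. cerevisiae DeaD strain / Medium: glucose-based CSMM-D restrictive medium / Compound: single dose of 10 µM compound final, 0.25% DMSO / Timing: 4 h pre-incubation, 48 h exposure at 30 °C / Technique: OD615 absorbance reading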

[3] = viability gain of MRP-1-high H69AR cells under doxorubicin, pilot screen, MRP-1 activator project, CellTiter-Glo, duplicate (AID 807;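 active means viability increase at or above a cutoff of the median across tested compounds plus 3 SD, cut at about 8.5% in these data, passing the limit was not always enough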;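 further: compound pretreatment 18-22 h then 72 h combined with doxorubicin; 0% = doxorubicin alone and 100% = vehicle without doxorubicin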); conditions: H69AR viability with doxorubicin, CellTiter-Glo luminescence; at 10 µM; active compounds read high
[4] = growth suppression of beta-catenin knockout HCT116, pilot screen, human colon tumor cells (AID 823;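 active means cell viability at or below a set limit in both duplicate runs, the limit being the all-compound median minus 4 SD, cut at about 23% in these data, passing the limit was not always enough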;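 further: 0% = wells killed by 20 µM Hyamine and 100% = untreated DMSO cell wells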); conditions: CellTiter-Glo, 60 h, at 10 µM, active compounds read low
[5] = growth suppression of PTEN-deleted HCT116, pilot screen, cell-based, HCT116 clonal line, CellTiter-Glo (AID 824;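 active means viability at or below 27.92% in each of two runs, the all-compound median minus 4 SD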;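 further: 0% = 20 µM Hyamine control and 100% = vehicle cell control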); conditions: 60 h, at 10 µM, active compounds read low
[6] = inhibitors of the yeast RAM network, pilot screen, dse1pr::URA3 reporter, 5-FOA selection (AID 869;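 active means inhibition over a set limit, the all-compound mean plus 3 SD, in both replicate runs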;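 further: 0% = DMSO wells with no growth and 100% = 10 µM 1-NA-PP1 with full growth; RAM network block rescues cells from 5-FOA so hits raise OD615 growth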); conditions: S. cerevisiae dse1pr::URA3 5-FOA growth, OD615, 2 d; at 10 µM; active compounds read high; strain carries analog-sensitive mutant Cbk1 kinase
[7] = RAM signaling pathway blockade in yeast – S. cerevisiae, Pdr1DBD-CYC8 efflux-inhibited sensitized strain, primary screen (AID 1298;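 active means RAM network inhibition above 8.4% in each of two replicates, 3 SD over the compound average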;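 further: 0% = DMSO untreated cells without growth and 100% = 10 µM 1-NA-PP1 full growth; higher means more yeast growth rescued from 5-FOA killing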); conditions: S. cerevisiae cbk1-as DSE1-URA3 strain, 5-FOA growth OD615, 2 d; at 50 µM; active compounds read high

CCCCSc1nc2c(cnn2-c2ccc(C)c(C)c2)c(=O)[nH]1
inactive: growth inhibition [1] -3.77% | growth inhibition [2] 8.57% | viability increase [3] -6.91% | viability [4] 59.1% | viability [5] 59.5% | inhibition [6] 1.05% | RAM network inhibition [7] 5.36%

COc1ccccc1N(CC(O)CN1C(=O)NC(C)(C)C1=O)S(=O)(=O)c1ccc(C)cc1 (stereo unspecified)
inactive: growth inhibition [1] -7.72% | growth inhibition [2] -4.29% | viability increase [3] -0.66% | viability [4] 101% | viability [5] 99.9% | inhibition [6] 1.41% | RAM network inhibition [7] 5.03%

COc1ccc(CNc2nc3c(c(=O)[nH]c(=O)n3C)n2Cc2ccccc2C)cc1
inactive: growth inhibition [1] -14.8% | growth inhibition [2] -13.7% | viability increase [3] -4.3% | viability [4] 96.2% | viability [5] 89.5% | inhibition [6] 2.08% | RAM network inhibition [7] 2.1%

CCOC(=O)CN1Cc2cccc(C(=O)O)c2C1=O
inactive: growth inhibition [1] -13.8% | growth inhibition [2] -18.1% | viability increase [3] -0.75% | viability [4] 95.6% | viability [5] 96.3% | inhibition [6] 0.535% | RAM network inhibition [7] 1.31%

O=C(CCc1nc2ccccc2[nH]1)NC1CCCCC1
inactive: growth inhibition [1] -16.3% | growth inhibition [2] -17.4% | viability increase [3] -0.01% | viability [4] 102% | viability [5] 96.9% | inhibition [6] 1.21% | RAM network inhibition [7] 1.28%

COc1ccc(N2CCN(C(=O)C34CCC(C)(C(=O)C3)C4(C)C)CC2)cc1 (stereo unspecified)
inactive: growth inhibition [1] -1.5% | growth inhibition [2] 0.815% | viability increase [3] -0.51% | viability [4] 88% | viability [5] 91.8% | inhibition [6] 1.86% | RAM network inhibition [7] -0.21%

CCOC(=O)N1CCC(N2CC34C=CC(O3)C(C(=O)Nc3ccc(C)cc3)C4C2=O)CC1 (stereo unspecified)
inactive: growth inhibition [1] -0.385% | growth inhibition [2] -0.16% | viability increase [3] 1.43% | viability [4] 100% | viability [5] 102% | inhibition [6] 1.33% | RAM network inhibition [7] 2.54%

COc1ccc(C(=O)CCC(=O)O)cc1
inactive: growth inhibition [1] -6.25% | growth inhibition [2] 0.095% | viability increase [3] -0.14% | viability [4] 98.1% | viability [5] 96.7% | inhibition [6] 2.16% | RAM network inhibition [7] -2.03%

CC1C(=O)CC(c2ccccc2)N(C)C1c1ccccc1 (stereo unspecified)
inactive: growth inhibition [1] -16% | growth inhibition [2] -18% | viability increase [3] -4.71% | viability [4] 82.8% | viability [5] 84.1% | inhibition [6] 2.57% | RAM network inhibition [7] 8%

COc1ccc(NC(=O)C(c2ccc(C)cc2)N(C)C(=O)c2cnccn2)cc1 (stereo unspecified)
inactive: growth inhibition [1] 1.81% | growth inhibition [2] 1.4% | viability increase [3] -1.03% | viability [4] 89.6% | viability [5] 95.6% | inhibition [6] -0.145% | RAM network inhibition [7] 0.06%

COc1cccc(-c2nc3cc(C)ccc3o2)c1
inactive: growth inhibition [1] -5.93% | growth inhibition [2] 0.415% | viability increase [3] -4.74% | viability [4] 87.2% | viability [5] 75.4% | inhibition [6] 1.08% | RAM network inhibition [7] 4.09%

CCc1cccc(C)c1NC(=O)CN1C(=O)c2ccccc2S1(=O)=O
inactive: growth inhibition [1] -7.37% | growth inhibition [2] 1.46% | viability increase [3] -0.23% | viability [4] 98.3% | viability [5] 93.2% | inhibition [6] 0.955% | RAM network inhibition [7] 4.79%

c1csc(CCNc2ncnc3sc4c(c23)CCC4)c1
inactive: growth inhibition [1] -5.19% | growth inhibition [2] 13.9% | viability increase [3] -5.93% | viability [4] 39.9% | viability [5] 50.1% | inhibition [6] 0.385% | RAM network inhibition [7] -0.9%

Cc1cc(C)n2nc3nc4c(cc3c2n1)CCCC4
inactive: growth inhibition [1] -8.72% | growth inhibition [2] -14.6% | viability increase [3] -4.42% | viability [4] 88.2% | viability [5] 82.7% | inhibition [6] 4.34% | RAM network inhibition [7] 3.01%

CCOC(=O)N1CCN(c2nc(C)cc(C(F)(F)F)n2)CC1
inactive: growth inhibition [1] 1.86% | growth inhibition [2] -23.3% | viability increase [3] 2.84% | viability [4] 102% | viability [5] 96.5% | inhibition [6] 2.92% | RAM network inhibition [7] 2.23%

COc1ccc(NC(=O)CN2C(=O)CC(C)(C)S(=O)(=O)c3ccccc32)cc1
inactive: growth inhibition [1] -4.11% | growth inhibition [2] 2.55% | viability increase [3] 0.92% | viability [4] 104% | viability [5] 96.7% | inhibition [6] 1.35% | RAM network inhibition [7] 2.45%

O=C(Nn1c(=S)[nH]c2ccccc2c1=O)c1ccncc1
inactive: growth inhibition [1] 6.51% | growth inhibition [2] -5.44% | viability increase [3] -2.87% | viability [4] 91.9% | viability [5] 90.5% | inhibition [6] 1.75% | RAM network inhibition [7] 4.74%

C=CCn1c(=O)c2c(nc3n2CC(C)CN3c2cccc(OC)c2)n(C)c1=O (stereo unspecified)
inactive: growth inhibition [1] -16.1% | growth inhibition [2] -8.79% | viability increase [3] -3.27% | viability [4] 97.7% | viability [5] 98.8% | inhibition [6] 1.56% | RAM network inhibition [7] 5.52%

Source: PubChem BioAssay
